Results published in the EternaBench riboswitch data.

Test system: MS2 coat protein
Assay: apparent Kd, MS2 coat protein; higher = weaker binding; RNA-MaP array; FMN 200 µM where present
Procedure, shortened: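 Green signal from SNAP-549-labelled MS2 coat protein was normalised to red-channel RNA signal and to the median Fmax of control clusters. The protein was titrated from 0.7 or 1.5 nM, doubling to 3 µM, without and then with constant ligand, over designs transcribed by stalled E. coli RNA polymerase on Illumina sequencing-chip clusters, in 100 mM Tris-HCl pH 7.5, 80 mM KCl, 4 mM MgCl2, BSA, DTT, yeast tRNA and Tween-20. The apparent Kd is the median of filtered per-cluster binding-curve fits.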

[1] = designed as: OFF switch for flavin mononucleotide, no ligand
[2] = ligand present: flavin mononucleotide, designed as: OFF switch for flavin mononucleotide
[3] = designed as: ON switch for flavin mononucleotide, no ligand
[4] = ligand present: flavin mononucleotide, designed as: ON switch for flavin mononucleotide

Sequence	apparent Kd [1] [µM]	apparent Kd [2] [µM]	apparent Kd [3] [µM]	apparent Kd [4] [µM]
AAAAUGUCAGGAUAUUGUUAGUUUAGUUGUUUGUAUUAGUUCGAGAAGGGACAUGAGGAUCACCCAUGUUGAAA	0.0338	0.033	–	–
GAGCUCGAUGAGAAGGGUUACAUGAGGAUCACCCAUGUCGACCUUGGCGUAACAGGAUAUCACCGGGCUCAGUGCGUUGACCCA	0.0271	0.121	–	–
AACAGACAUGAGGAUCACCCAUGUAGAAUUAUGGGAGGAUAUACAAAGACGAGAGUCAGAGUAGAAGGCCUAGGAC	–	–	0.0465	0.0299
AAUGGGCACCAGAAGGACAUGAGGAUCACCCAUGUAGGAUAUGGGCGUUGAAGAUGUCGGAACGAGUUGCUGGAAAGAUAUGGA	–	–	0.194	0.0206
UUGAAUUUAAACAUGAGGAUCACCCAUGUGUCAUAGUUGAUAUAGGAUAUGUUUAUACUUUGAAAGCAGAAGGAUGACGAUACU	–	–	0.0189	0.0152
CUGAGUAGUCAGGAUAUGCUGUACAAAAGUACAGCAGAAGGGAUUACAUGAGGAUCACCCAUGUUUACUUCAUG	0.0448	0.209	–	–
UUAUGUAUUGUAGGAUAUCAUAAGUUAUGUAUUAUAAUUGAAAUUUUGUUAUGAGAAGGACAUAUACAUGAGGAUCACCCAUGU	0.0166	0.014	–	–
AAUUUAAAGGGAGGAUAUACAUGAGGAUCACCCAUGUAAUCAUAUGAUAUUUUUUUUGUAUGAGUGUAGAAGGCCCAAAUAAAA	0.00772	0.0093	–	–
GGAUAUGACAGAGGAUAUACGUGCUAGAGAUACUAGCAAAAUUUCCUCACAUGAGGAUCACCCAUGUAGAAGGCUGUCCUAUCG	0.0163	0.275	–	–
CGGCGGAAAGGAUAUGCAGUAAUAUCAAAAUGUGGGCCACGACAUGAGGAUCACCCAUGUAGAAGGUUCAGCCA	0.016	0.0136	–	–
AAUUUUUAACAGAAGGCGUUUAUAUUUAAGUUACGAGGAUAUGUAUAACAUGAGGAUCACCCAUGUAACAUGGAUAUUUAAUAA	–	–	0.0103	0.00849
CUCGUGUAAGGAUAUGCGGGCGGGCGCGUUUGUGUUUGUUUGUAGAAGGUACAUGAGGAUCACCCAUGUACUGG	0.0255	0.0574	–	–
UGCCUACAUGAGGAUCACCCAUGUGAGGAUAUCCUGCGAGGAUCAAAAGAUCCUCGUGGGAGAAGGCGCUUGGA	0.0189	0.0323	–	–
UGUCCAUAGCAGAAGGACAUGAAUAAUCAUGAAAACAUGAGGAUCACCCAUGUAGGAUAUGCUAUGGACUAAGAGCGAAAGCUC	0.0286	0.43	–	–
UUGGUUGUCGUAGGAUAUGUAGGAUAUUCCUACAUGAGGAUCACCCAUGUUCGCAUGGAAGAAGGACGGAAGGACGAUGACCAU	–	–	0.317	0.109
GAGUGACAUGAGGAUCACCCAUGUGAGGAUAUCGGACGGACCUAGUUAGCUUCCGCCGCGAGAAGGCACAUCGG	0.121	0.0458	–	–
AGCGUCGGCACAGGAUAUGAGAUGCCGGCAGACAUGAGGAUCACCCAUGUAAGCGACCCAGGCAGUCAGAAGGGUGAUCGACAA	–	–	0.121	0.065
CAUUAACAUGAGGAUCACCCAUGUGAGGAUAUGAUAUUACUUGGACAGCUGUGGUCAAUCAGAAGGCACAUCUU	0.0278	0.0329	–	–
AAACAGCGAGAUAAUAAUGAUUACAUGAGGAUCACCCAUGUAUAGGAUAUCGUCAGGAAUACUGACGAGAAGGAUACAACGCUG	0.016	0.0265	–	–
GUUGUGCGAGGAUAUACUUGGUGUGUCCUGUGCACGUAAUGACAUGAGGAUCACCCAUGUAGAAGGUGCCCAGG	0.0328	0.0339	–	–
GUCAGCUCGUCAGGAUAUACGUCACUGCUUCGGCAGUGUGGUAAGAUCACAUGAGGAUCACCCAUGUAGAAGGGACGAGCUGAC	0.0137	0.252	–	–
AACAGGACAGGAUAUACAUGAGGAUCACCCAUGUGAGAAUUAAGUAGAUUACCACAAAGUAGAAGGGUCCUGGA	0.0504	0.0872	–	–
GGGUUGUGAGGAUAUUAGUUGUACGUCAAUAGACGUGUGGGUGAGAAGGCACAUGAGGAUCACCCAUGUUCCUG	0.181	0.169	–	–
AAACCCUGAGGAUAUACAUAACAACAAAGCCUCACGUGCCAACAUGAGGAUCACCCAUGUAGAAGGCAGGCCAA	0.0128	0.0417	–	–
GUGUACAGAGGAUAUACAUAAGCUAGGAAACUAGCAUCCUCACAUGAGGAUCACCCAUGUAGAAGGCUGUACAC	0.305	0.0196	–	–
CACACAUGAGGAUCACCCAUGUCGUGGGCGGAAAACUGUGCACAGGAUAUGGUGAAGGCAACUCACCAGAAGGGUGGUCAGGGA	–	–	0.113	0.055
CUGGAUCACGCAGGAUAUUACAUGAGGAUCACCCAUGUCAGGACUGCAAUAUCGUCUCCUCGUUGUGAGAAGGGCGGAAUCAUU	0.0146	0.0263	–	–
GUCGGAAACGACAAAAGUAGCAUACGAGAAGGCUGAUCCACGACAUGAGGAUCACCCAUGUACUUAGAGGAUAUUGGAUGCUAC	–	–	0.11	0.0261
